The source made the active and inactive calls. The calls are words filed in the database; no cut-off is given here.
Legend:
[1] = biological target: T1, Protein cereblon/Mitogen-activated protein kinase 14 (Homo sapiens, UniProt Q16539+Q96SW2); assay: Protac activity at CRBN/p38alpha in human BBL358 cells assessed as p38alpha degradation at 10 uM measured after 24 hrs by immunoblotting analysis; format: cell-based
Summary of the method: (§1)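 BBL358 or T47D cells given compound 10 µM for 24 h. RIPA lysates run on SDS-PAGE and immunoblotted for p38α. Odyssey infrared band intensities give p38α/tubulin ratio, normalised to untreated cells and reported as % degradation. Mean ±SEM with n=2 or more (one set: n=2 BBL358, n=1 T47D).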
Target sequence in this assay (Q16539 2-360 limits assumed): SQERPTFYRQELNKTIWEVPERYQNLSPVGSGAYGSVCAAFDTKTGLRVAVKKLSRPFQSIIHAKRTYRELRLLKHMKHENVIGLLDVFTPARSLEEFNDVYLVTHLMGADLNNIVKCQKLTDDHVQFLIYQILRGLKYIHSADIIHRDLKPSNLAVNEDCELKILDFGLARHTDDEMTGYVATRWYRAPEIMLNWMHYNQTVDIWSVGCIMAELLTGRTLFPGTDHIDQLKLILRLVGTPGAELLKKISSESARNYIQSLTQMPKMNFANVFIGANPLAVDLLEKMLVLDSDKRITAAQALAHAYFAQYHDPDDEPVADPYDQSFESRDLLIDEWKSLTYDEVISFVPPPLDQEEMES
Target sequence in this assay (Q96SW2 whole entry partner): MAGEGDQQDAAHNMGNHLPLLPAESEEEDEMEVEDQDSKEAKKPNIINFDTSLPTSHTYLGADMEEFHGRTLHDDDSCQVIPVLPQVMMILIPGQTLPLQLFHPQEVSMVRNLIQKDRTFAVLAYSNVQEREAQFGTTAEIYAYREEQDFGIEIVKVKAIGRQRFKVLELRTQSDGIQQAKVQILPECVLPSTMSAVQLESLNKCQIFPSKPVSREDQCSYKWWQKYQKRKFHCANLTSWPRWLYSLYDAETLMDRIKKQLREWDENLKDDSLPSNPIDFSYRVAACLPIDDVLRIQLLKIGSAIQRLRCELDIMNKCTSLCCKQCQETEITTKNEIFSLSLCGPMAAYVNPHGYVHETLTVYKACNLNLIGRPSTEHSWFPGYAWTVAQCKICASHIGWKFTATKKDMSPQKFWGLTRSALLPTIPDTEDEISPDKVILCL

[2] = biological target: T1, Protein cereblon/Mitogen-activated protein kinase 14; assay: Protac activity at CRBN/p38alpha in human T47D cells assessed as p38alpha degradation at 10 uM measured after 24 hrs by immunoblotting analysis; format: cell-based; summary of the method: as §1
Target sequence in this assay (Q16539 2-360 limits assumed): as the sequence (Q16539 2-360 limits assumed) above
Target sequence in this assay (Q96SW2 whole entry partner): as the sequence (Q96SW2 whole entry partner) above

[3] = biological target: T1, Protein cereblon/Mitogen-activated protein kinase 14; assay: Protac activity at CRBN/p38alpha in human T47D cells assessed as p38alpha degradation at 1 uM measured after 24 hrs by immunoblotting analysis; format: cell-based
Summary of the method: (§2)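 MDA-MB-231 and T47D cells exposed 24 h to 1 µM; N-methylated imide analogues tested alongside. RIPA lysates immunoblotted for p38α, intensities quantified from infrared imaging.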
Target sequence in this assay (Q16539 2-360 limits assumed): as the sequence (Q16539 2-360 limits assumed) above
Target sequence in this assay (Q96SW2 whole entry partner): as the sequence (Q96SW2 whole entry partner) above

[4] = biological target: T1, Protein cereblon/Mitogen-activated protein kinase 14; assay: Protac activity at CRBN/p38alpha in human MDA-MB-231 cells assessed as p38alpha degradation at 1 uM measured after 24 hrs by immunoblotting analysis; format: cell-based; summary of the method: as §2
Target sequence in this assay (Q16539 2-360 limits assumed): as the sequence (Q16539 2-360 limits assumed) above
Target sequence in this assay (Q96SW2 whole entry partner): as the sequence (Q96SW2 whole entry partner) above

[5] = biological target: T1, Protein cereblon/Mitogen-activated protein kinase 14; assay: Protac activity at CRBN/p38alpha in human MDA-MB-231 cells assessed as reduction in UV-induced MK2 phosphorylation at 1 uM after 24 hrs by immunoblotting analysis; format: cell-based
Summary of the method: (§3)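 MDA-MB-231 cells pre-incubated with compound, then p38α pathway stimulated with UV at 30 J/m2; PH797804 reference at 2 µM. Lysates immunoblotted for phospho-MK2. Cells grown in DMEM with 10% FBS at 37 °C, 5% CO2.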
Target sequence in this assay (Q16539 2-360 limits assumed): as the sequence (Q16539 2-360 limits assumed) above
Target sequence in this assay (Q96SW2 whole entry partner): as the sequence (Q96SW2 whole entry partner) above

[6] = biological target: T1, Protein cereblon/Mitogen-activated protein kinase 14; assay: Protac activity at CRBN/p38alpha in human T47D cells assessed as p38alpha degradation measured after 24 hrs by immunoblotting analysis; format: cell-based
Summary of the method: (§4)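 T47D and MDA-MB-231 cells treated with a concentration series for 24 h; lysates immunoblotted for p38α. p38α/tubulin band ratio normalised to untreated cells; DC50 (conc. giving 50% degradation) fitted from biological duplicates.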
Target sequence in this assay (Q16539 whole entry): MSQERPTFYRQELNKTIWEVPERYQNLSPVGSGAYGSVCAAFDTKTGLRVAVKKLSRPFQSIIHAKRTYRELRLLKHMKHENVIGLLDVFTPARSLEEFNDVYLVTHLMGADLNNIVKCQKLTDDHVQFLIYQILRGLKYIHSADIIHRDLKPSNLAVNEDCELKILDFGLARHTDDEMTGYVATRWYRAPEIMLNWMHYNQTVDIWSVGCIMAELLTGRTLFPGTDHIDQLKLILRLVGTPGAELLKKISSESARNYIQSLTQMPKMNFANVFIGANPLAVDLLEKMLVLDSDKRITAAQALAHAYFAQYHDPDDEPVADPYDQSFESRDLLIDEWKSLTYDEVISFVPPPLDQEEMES
Target sequence in this assay (Q96SW2 whole entry): as the sequence (Q96SW2 whole entry partner) above

[7] = biological target: T1, Protein cereblon/Mitogen-activated protein kinase 14; assay: Protac activity at CRBN/p38alpha in human MDA-MB-231 cells assessed as p38alpha degradation measured after 24 hrs by immunoblotting analysis; format: cell-based; summary of the method: as §4
Target sequence in this assay (Q16539 whole entry): as the sequence (Q16539 whole entry) above
Target sequence in this assay (Q96SW2 whole entry): as the sequence (Q96SW2 whole entry partner) above

[8] = biological target: T2, Protein cereblon/Mitogen-activated protein kinase 11 (Homo sapiens, UniProt Q15759+Q96SW2); assay: Protac activity at CRBN/p38beta in human T47D cells assessed as p38beta degradation at 1 uM measured after 24 hrs by immunoblotting analysis; format: cell-based
Target sequence in this assay (Q15759 whole entry): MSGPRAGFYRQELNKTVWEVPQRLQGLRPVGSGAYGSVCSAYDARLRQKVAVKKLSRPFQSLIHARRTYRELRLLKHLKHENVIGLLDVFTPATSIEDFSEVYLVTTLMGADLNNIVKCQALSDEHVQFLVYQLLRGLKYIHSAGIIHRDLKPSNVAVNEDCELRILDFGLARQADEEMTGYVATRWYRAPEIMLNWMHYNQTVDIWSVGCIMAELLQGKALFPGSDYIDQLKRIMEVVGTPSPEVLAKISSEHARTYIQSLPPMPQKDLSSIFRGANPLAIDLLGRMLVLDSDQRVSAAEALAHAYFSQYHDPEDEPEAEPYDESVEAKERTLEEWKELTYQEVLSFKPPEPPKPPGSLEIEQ
Target sequence in this assay (Q96SW2 whole entry): as the sequence (Q96SW2 whole entry partner) above

[9] = biological target: T2, Protein cereblon/Mitogen-activated protein kinase 11; assay: Protac activity at CRBN/p38beta in human MDA-MB-231 cells assessed as p38beta degradation at 1 uM measured after 24 hrs by immunoblotting analysis; format: cell-based
Target sequence in this assay (Q15759 whole entry): as the sequence (Q15759 whole entry) above
Target sequence in this assay (Q96SW2 whole entry): as the sequence (Q96SW2 whole entry partner) above

[10] = biological target: T1, Protein cereblon/Mitogen-activated protein kinase 14; assay: Protac activity at CRBN/p38alpha in human retina epithelial cells assessed as p38alpha degradation at 1 uM measured after 24 hrs by immunoblotting analysis; format: tissue-based; settings: Epithelial cell
Target sequence in this assay (Q16539 2-360 limits assumed): as the sequence (Q16539 2-360 limits assumed) above
Target sequence in this assay (Q96SW2 whole entry partner): as the sequence (Q96SW2 whole entry partner) above

[11] = biological target: T1, Protein cereblon/Mitogen-activated protein kinase 14; assay: Protac activity at CRBN/p38alpha in […] cells assessed as p38alpha degradation at 1 uM measured after 24 hrs by immunoblotting analysis; format: cell-based
[12] = biological target: T2, Protein cereblon/Mitogen-activated protein kinase 11; assay: Protac activity at CRBN/p38beta in human retina epithelial cells assessed as p38beta degradation at 1 uM measured after 24 hrs by immunoblotting analysis; format: tissue-based; settings: Epithelial cell
Target sequence in this assay (Q15759 whole entry, looked up): as the sequence (Q15759 whole entry) above
Target sequence in this assay (Q96SW2 whole entry, looked up): as the sequence (Q96SW2 whole entry partner) above

[13] = biological target: T2, Protein cereblon/Mitogen-activated protein kinase 11; assay: Protac activity at CRBN/p38beta in […] cells assessed as p38beta degradation at 1 uM measured after 24 hrs by immunoblotting analysis; format: cell-based
Target sequence in this assay (Q15759 whole entry, looked up): as the sequence (Q15759 whole entry) above
Target sequence in this assay (Q96SW2 whole entry, looked up): as the sequence (Q96SW2 whole entry partner) above

[14] = Induction of change in p38alpha protein expression in human MDA-MB-231 cells at 1 uM incubated for 16 hrs by mass spectrometry based proteomic analysis; format: cell-based; settings: mda-mb-231, 16 h
Summary of the method: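 MDA-MB-231 cells SILAC-labelled to ≥95% in arginine/lysine-free DMEM-F12 with 2% dialysed FBS; heavy cells got compound, light cells got DMSO, 16 h. Lysis in 4% SDS, 0.1 M DTT, Tris pH 7.6; FASP trypsin digestion overnight at 37 °C; nano-LC C18 MS/MS with 300 min run; protein-level heavy/light change.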

[15] = biological target: T1, Protein cereblon/Mitogen-activated protein kinase 14; assay: Protac activity at CRBN/p38alpha in human MDA-MB-231 cells assessed as reduction in UV-induced MK2 phosphorylation at 1 uM after 48 hrs by immunoblotting analysis; format: cell-based; summary of the method: as §3
[16] = Protac activity at CRBN/p38beta in mouse bone marrow derived macrophages assessed as p38beta degradation at 1 uM measured after 24 hrs by immunoblotting analysis; settings: Macrophage
[17] = Protac activity at CRBN/p38alpha in mouse bone marrow derived macrophages assessed as p38alpha degradation at 1 uM measured after 24 hrs by immunoblotting analysis; settings: Macrophage

SMILES	Activity [1]	Activity [2]	further results
C=C1c2cccc(NCCCCCNC(=O)CCCn3cc(CCCCNC(=O)c4ccc(C)c(-n5c(C)cc(OCc6ccc(F)cc6F)c(Br)c5=O)c4)nn3)c2C(=O)N1C1CCC(=O)NC1=O (centres undefined)	47%	16%	–
Cc1ccc(C(=O)NCCCCc2cn(CCCC(=O)NCCCCNc3cccc4c3C(=O)N(C3CCC(=O)N(C)C3=O)C4=O)nn2)cc1-n1c(C)cc(OCc2ccc(F)cc2F)c(Br)c1=O (centres undefined)	–	–	Activity [3]: inactive; Activity [4]: inactive; Activity [5]: inactive
Cc1ccc(C(=O)NCCc2cn(CCCC(=O)NCCNc3cccc4c3C(=O)N(C3CCC(=O)NC3=O)C4=O)nn2)cc1-n1c(C)cc(OCc2ccc(F)cc2F)c(Br)c1=O (centres undefined)	–	8%	–
Cc1ccc(C(=O)NCCCCc2cn(CCCC(=O)NCCCCCCNc3cccc4c3C(=O)N(C3CCC(=O)NC3=O)C4=O)nn2)cc1-n1c(C)cc(OCc2ccc(F)cc2F)c(Br)c1=O (centres undefined)	67%	47%	–
Cc1ccc(C(=O)NCCCCc2cn(CCOCCOCCOCCOCCNc3cccc4c3C(=O)N(C3CCC(=O)NC3=O)C4=O)nn2)cc1-n1c(C)cc(OCc2ccc(F)cc2F)c(Br)c1=O (centres undefined)	92%	41%	–
Cc1ccc(C(=O)NCCCCc2cn(CC[C@H](NC(=O)OC(C)(C)C)C(=O)NCCCCNc3cccc4c3C(=O)N(C3CCC(=O)NC3=O)C4=O)nn2)cc1-n1c(C)cc(OCc2ccc(F)cc2F)c(Br)c1=O (some centres undefined)	81%	93%	–
Cc1ccc(C(=O)NCCCCNc2cccc3c2C(=O)N(C2CCC(=O)NC2=O)C3=O)cc1-n1c(C)cc(OCc2ccc(F)cc2F)c(Br)c1=O (centres undefined)	8%	–	–
Cc1ccc(C(=O)NCCCCc2cn(CCOCCOCCOCCNc3cccc4c3C(=O)N(C3CCC(=O)NC3=O)C4=O)nn2)cc1-n1c(C)cc(OCc2ccc(F)cc2F)c(Br)c1=O (centres undefined)	78%	26%	–
C=C1c2cccc(NCCCCCCNC(=O)CCCn3cc(CCCCNC(=O)c4ccc(C)c(-n5c(C)cc(OCc6ccc(F)cc6F)c(Br)c5=O)c4)nn3)c2C(=O)N1C1CCC(=O)N(C)C1=O (centres undefined)	–	–	Activity [3]: inactive; Activity [4]: inactive; Activity [5]: inactive
Cc1ccc(C(=O)NCCCCc2cn(CCCC(=O)NCCOCCOCCNc3cccc4c3C(=O)N(C3CCC(=O)NC3=O)C4=O)nn2)cc1-n1c(C)cc(OCc2ccc(F)cc2F)c(Br)c1=O (centres undefined)	79%	85%	–
Cc1ccc(C(=O)NCCCc2cn(CCCC(=O)NCCCCNc3cccc4c3C(=O)N(C3CCC(=O)NC3=O)C4=O)nn2)cc1-n1c(C)cc(OCc2ccc(F)cc2F)c(Br)c1=O (centres undefined)	84%	91%	–
Cc1ccc(C(=O)NCCc2cn(CCCC(=O)NCCCCNc3cccc4c3C(=O)N(C3CCC(=O)NC3=O)C4=O)nn2)cc1-n1c(C)cc(OCc2ccc(F)cc2F)c(Br)c1=O (centres undefined)	40%	25%	–
Cc1ccc(C(=O)NCCCCc2cn(CC[C@H](N)C(=O)NCCCCNc3cccc4c3C(=O)N(C3CCC(=O)NC3=O)C4=O)nn2)cc1-n1c(C)cc(OCc2ccc(F)cc2F)c(Br)c1=O (some centres undefined)	–	4%	–
Cc1ccc(C(=O)NCCCCc2cn(CCCC(=O)NCCCCNc3cccc4c3C(=O)N(C3CCC(=O)NC3=O)C4=O)nn2)cc1-n1c(C)cc(OCc2ccc(F)cc2F)c(Br)c1=O (centres undefined)	84%	89%	DC50 [6]: 24 nM; DC50 [7]: 27.2 nM; DC50 [8]: 48.5 nM; DC50 [9]: 48.9 nM; Activity [10]: Active; Activity [11]: Active; Activity [12]: Active; Activity [13]: Active; Activity [14]: Active; Activity [5]: Active; Activity [15]: Active; Activity [16]: Active; Activity [17]: Active

More lines, main results first:

Activity [1]	Activity [2]	SMILES	further results
60%	–	Cc1ccc(C(=O)NCCOCCOCCNc2cccc3c2C(=O)N(C2CCC(=O)NC2=O)C3=O)cc1-n1c(C)cc(OCc2ccc(F)cc2F)c(Br)c1=O (centres undefined)	–
60%	68%	Cc1ccc(C(=O)NCCCc2cn(CCCC(=O)NCCCNc3cccc4c3C(=O)N(C3CCC(=O)NC3=O)C4=O)nn2)cc1-n1c(C)cc(OCc2ccc(F)cc2F)c(Br)c1=O (centres undefined)	–
82%	20%	Cc1ccc(C(=O)NCCOCCOCCOCCOCCOCCOCCNc2cccc3c2C(=O)N(C2CCC(=O)NC2=O)C3=O)cc1-n1c(C)cc(OCc2ccc(F)cc2F)c(Br)c1=O (centres undefined)	–
0.5%	76%	Cc1ccc(C(=O)NCCCCc2cn(CCCC(=O)NCCOCCOCCNC(=O)c3ccc4c(c3)C(=O)N(C3CCC(=O)N(Cc5ccccc5[N+](=O)[O-])C3=O)C4=O)nn2)cc1-n1c(C)cc(OCc2ccc(F)cc2F)c(Br)c1=O (centres undefined)	–
55%	–	Cc1ccc(C(=O)NCCOCCOCCNC(=O)c2ccc3c(c2)C(=O)N(C2CCC(=O)NC2=O)C3=O)cc1-n1c(C)cc(OCc2ccc(F)cc2F)c(Br)c1=O (centres undefined)	–
40%	–	Cc1ccc(C(=O)NCCCCNC(=O)c2ccc3c(c2)C(=O)N(C2CCC(=O)NC2=O)C3=O)cc1-n1c(C)cc(OCc2ccc(F)cc2F)c(Br)c1=O (centres undefined)	–
12%	40%	Cc1ccc(C(=O)NCCCCc2cn(CCCC(=O)NCCNc3cccc4c3C(=O)N(C3CCC(=O)NC3=O)C4=O)nn2)cc1-n1c(C)cc(OCc2ccc(F)cc2F)c(Br)c1=O (centres undefined)	–
74%	87%	Cc1ccc(C(=O)NCCCCc2cn(CCCC(=O)NCCCNc3cccc4c3C(=O)N(C3CCC(=O)NC3=O)C4=O)nn2)cc1-n1c(C)cc(OCc2ccc(F)cc2F)c(Br)c1=O (centres undefined)	–
36%	42%	Cc1ccc(C(=O)NCCc2cn(CCCC(=O)NCCCNc3cccc4c3C(=O)N(C3CCC(=O)NC3=O)C4=O)nn2)cc1-n1c(C)cc(OCc2ccc(F)cc2F)c(Br)c1=O (centres undefined)	–
77%	82%	Cc1ccc(C(=O)NCCCCc2cn(CCCC(=O)NCCCCCNc3cccc4c3C(=O)N(C3CCC(=O)NC3=O)C4=O)nn2)cc1-n1c(C)cc(OCc2ccc(F)cc2F)c(Br)c1=O (centres undefined)	–
3%	20%	Cc1ccc(C(=O)NCCCCc2cn(CCCC(=O)NCCOCCOCCNc3cccc4c3C(=O)N(C3CCC(=O)N(Cc5ccccc5[N+](=O)[O-])C3=O)C4=O)nn2)cc1-n1c(C)cc(OCc2ccc(F)cc2F)c(Br)c1=O (centres undefined)	–

Reference: ChEMBL document CHEMBL4765369, “Optimal linker length for small molecule PROTACs that selectively target p38α and p38β for degradation” (Eur J Med Chem, 2020)
